Test results from BindingDB's records for doi:10.1021/jm950682e (Institute De Recherches Servier, 1996).
Numbered stars: 1 amine (or outer) side, 2 acyl side, 3 side chain; on linkers, the order of the positions; unused ones are H or OH. Square brackets hold non-standard residues; d marks the D form. Peptide text beside a SMILES is read from it. * marks the point of attachment. Pentanoyl(5-guanidino) = NC(N)=NCCCCC(=O)*; NH(CH2)9CO = O=C(CCCCCCCCCN[*:1])[*:2]; Oic = O=C(O)[CH]1C[CH]2CCCC[CH]2N1; Tic = O=C(O)[CH]1Cc2ccccc2CN1; 2Thi = N[CH](Cc1cccs1)C(=O)O; X2 = N=C(N)NCCCCCC(=O)*; GABA = NCCCC(=O)O

Target: T1, B2 bradykinin receptor (Oryctolagus cuniculus, UniProt Q28642)
T1 sequence (Q28642 whole entry): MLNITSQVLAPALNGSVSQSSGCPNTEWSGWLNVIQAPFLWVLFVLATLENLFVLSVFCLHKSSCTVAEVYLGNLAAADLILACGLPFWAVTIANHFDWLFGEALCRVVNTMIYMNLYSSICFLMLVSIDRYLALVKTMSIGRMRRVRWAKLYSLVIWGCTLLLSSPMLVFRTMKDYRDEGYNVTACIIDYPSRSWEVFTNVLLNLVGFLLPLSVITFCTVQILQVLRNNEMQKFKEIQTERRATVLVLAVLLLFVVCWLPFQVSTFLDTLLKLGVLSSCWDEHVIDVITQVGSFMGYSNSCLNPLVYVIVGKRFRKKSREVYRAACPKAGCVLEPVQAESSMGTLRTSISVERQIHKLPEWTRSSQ
Test: In vitro antagonistic activity against kinin-induced rabbit jugular vein contraction.
Outline: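 Rabbit jugular vein rings (B2 tissue), reference KCl 60 mM contraction then 45 min rest; antagonist, usually 10-7, 10^-6 and 10^-5 M, incubated 45 min before cumulative bradykinin; one curve per ring; pA2 by Tallarida's method with Schild slope constrained to unity, or pKB from EC50 ratio when activity appeared only at 10^-5 M.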

SMILES | Kd
N=C(N)NCCCCCC(=O)NC(Cc1cccs1)C(=O)N1Cc2ccccc2CC1C(=O)N1C(C(=O)NC(CCCNC(=N)N)C(=O)O)CC2CCCCC21 (stereo not given) (X2-[2Thi][Tic][Oic]R-OH; configuration not given here) | 3.39 µM
N=C(N)NCCCC(NC(=O)C1CC2CCCCC2N1C(=O)C1Cc2ccccc2CN1C(=O)C(Cc1cccs1)NC(=O)CCCCCCCCCN)C(=O)O (stereo not given) ({NH(CH2)9CO}-[2Thi][Tic][Oic]R-OH; configuration not given here) | 0.468 µM

More lines, now with the values ahead:

Kd | SMILES
0.363 µM | N=C(N)NCCCC(NC(=O)C1CC2CCCCC2N1C(=O)C1Cc2ccccc2CN1C(=O)C(Cc1ccccc1)NC(=O)CCCN)C(=O)O (stereo not given) (H-[GABA]F[Tic][Oic]R-OH; configuration not given here)
0.251 µM | N=C(N)NCCCC(NC(=O)C1CC2CCCCC2N1C(=O)C1Cc2ccccc2CN1C(=O)C(Cc1cccs1)NC(=O)CCCN)C(=O)O (stereo not given) (H-[GABA][2Thi][Tic][Oic]R-OH; configuration not given here)
3.02 µM | N=C(N)NCCCCC(=O)NC(Cc1cccs1)C(=O)N1Cc2ccccc2CC1C(=O)N1C(C(=O)NC(CCCNC(=N)N)C(=O)O)CC2CCCCC21 (stereo not given) ({Pentanoyl(5-guanidino)}-[2Thi][Tic][Oic]R-OH; configuration not given here)
